Twelve molecules from ChEMBL document CHEMBL5131563, “Accelerated Identification of Cell Active KRAS Inhibitory Macrocyclic Peptides using Mixture Libraries and Automated Ligand Identification System (ALIS) Technology” (J Med Chem, 2022) can be followed below.

One series deals with GTPase KRas (Homo sapiens, UniProt P01116, G12D). In words: Inhibition of recombinant biotinylated KRAS G12D mutant (unknown origin) assessed as inhibition of SOS-catalyzed nucleotide exchange preincubated for 60 mins followed by addition of human SOS protein and unlabeled GTP and measured after 60 mins by TR-FRET analysis. An outline of the steps: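 Biotinylated KRAS G12D was treated in EDTA buffer (1 h, RT), then loaded at 90 nM with 900 nM Bodipy-GDP and 15 nM Tb-streptavidin in Mg2+ buffer, HEPES pH 7.5 (6 h, RT). It was used at 1.5 nM assay solution with a 10-point, 3-fold DMSO compound series for 60 min at RT. A solution of 120 nM human SOS plus GTP was added for 60 min. The read-out was TR-FRET at 520/495 nm, normalized to DMSO and saturating-inhibitor controls, with a 4-parameter fit.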
Sequence of GTPase KRas (P01116 whole entry G12D): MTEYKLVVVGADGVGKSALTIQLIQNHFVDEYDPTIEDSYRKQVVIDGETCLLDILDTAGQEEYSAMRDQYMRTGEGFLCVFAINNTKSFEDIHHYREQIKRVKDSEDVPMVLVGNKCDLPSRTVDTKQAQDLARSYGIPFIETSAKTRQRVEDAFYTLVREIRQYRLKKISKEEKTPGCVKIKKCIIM
On the technique in general: Time-resolved FRET reads energy transfer from a long-lived donor to a nearby acceptor.

Series [1] in a line: Stability in human HeLa cell homogenate assessed as half life by LC-MS/MS analysis. The class given is ADME, cell-based. An outline of the steps:
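HeLa cells suspended at 1 × 10^6 cells/mL, probe-sonicated on ice until homogeneous, stored frozen at –20 °C. Peptides incubated with homogenate (1 × 10^6 cells/mL equivalent); peptide loss over time quantified by LC-MS/MS to derive t1/2.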

Each structure is given as a SMILES string. pIC50: −log10 of the molar value. Where a SMILES comes first, the peptide text is derived from it. Bridges are numbered along the chain shown (N, C = ends). [ ]: non-standard residue; d: D form. Bip = N[C@@H](Cc1ccc(-c2ccccc2)cc1)C(=O)O; Ala(cPent) = N[C@@H](CC1CCCC1)C(=O)O; hPhe = N[C@@H](CCc1ccccc1)C(=O)O; Cha = N[C@@H](CC1CCCCC1)C(=O)O; hLeu = CC(C)CC[C@H](N)C(=O)O; Nva = CCC[C@H](N)C(=O)O Bounds are passed on as bounds.

In general, pIC50 refers to the IC50 on a negative log10 scale, so that one unit is a factor of ten. What is called half-life is the time needed for the level to fall by half in the phase considered. `CCC[C@@H]1NC(=O)[C@H](CC2CCCCC2)NC(=O)[C@H](CC(C)C)NC(=O)[C@@H]2CCCN2C(=O)[C@@H](NC(=O)[C@H](CCCNC(=N)N)NC(=O)[C@H](CCCNC(=N)N)NC(C)=O)CSSC[C@@H](C(=O)N[C@@H](CCCNC(=N)N)C(=O)N[C@@H](CCCNC(=N)N)C(N)=O)NC(=O)[C@H](C(C)C)NC(=O)[C@@H]2CCCN2C(=O)[C@H](CC(=O)O)NC(=O)[C@H](Cc2ccc(O)cc2)NC(=O)[C@H](CO)NC1=O` (Ac-RRCPL[Cha][Nva]SYDPVCRR-NH2; disulfide 3-13): on GTPase KRas, the negative logarithm of the IC50 (pIC50) was < 4.95. Besides, the half-life in series [1] was determined as 27 min.

In the case of `CC(=O)N[C@@H](CCCNC(=N)N)C(=O)N[C@@H](CCCNC(=N)N)C(=O)N[C@H]1CSSC[C@@H](C(=O)N[C@@H](CCCNC(=N)N)C(=O)N[C@@H](CCCNC(=N)N)C(N)=O)NC(=O)[C@H](C(C)C)NC(=O)[C@@H]2CCCN2C(=O)[C@H](CC(=O)O)NC(=O)[C@H](Cc2ccc(O)cc2)NC(=O)[C@H](CO)NC(=O)[C@H](CCC(C)C)NC(=O)[C@H](Cc2ccc(-c3ccccc3)cc2)NC(=O)[C@H](CC(C)C)NC(=O)[C@@H]2CCCN2C1=O` (Ac-RRCPL[Bip][hLeu]SYDPVCRR-NH2; disulfide 3-13), the pIC50 on GTPase KRas was < 4.95. Further, the half-life in series [1] came to 17 min.

`CC[C@H](C)[C@@H]1NC(=O)[C@H](Cc2ccc(O)cc2)NC(=O)[C@H](CC(C)C)NC(=O)[C@@H]2CCCN2C(=O)[C@@H](NC(=O)[C@H](CCCNC(=N)N)NC(=O)[C@H](CCCNC(=N)N)NC(C)=O)CSSC[C@@H](C(=O)N[C@@H](CCCNC(=N)N)C(=O)N[C@@H](CCCNC(=N)N)C(N)=O)NC(=O)[C@H](C(C)C)NC(=O)[C@@H]2CCCN2C(=O)[C@H](CC(=O)O)NC(=O)[C@H](Cc2cc(F)c(F)c(F)c2)NC(=O)[C@H](CO)NC1=O`: the pIC50 at GTPase KRas was 6.71. The half-life in series [1] came to 18 min.

As for `CCC[C@@H]1NC(=O)[C@H](CCc2ccccc2)NC(=O)[C@H](CC(C)C)NC(=O)[C@@H]2CCCN2C(=O)[C@@H](NC(=O)[C@H](CCCNC(=N)N)NC(=O)[C@H](CCCNC(=N)N)NC(C)=O)CSSC[C@@H](C(=O)N[C@@H](CCCNC(=N)N)C(=O)N[C@@H](CCCNC(=N)N)C(N)=O)NC(=O)[C@H](C(C)C)NC(=O)[C@@H]2CCCN2C(=O)[C@H](CC(=O)O)NC(=O)[C@H](Cc2ccc(O)cc2)NC(=O)[C@H](CO)NC1=O` (Ac-RRCPL[hPhe][Nva]SYDPVCRR-NH2; disulfide 3-13), at GTPase KRas, the pIC50 is < 4.95. Also, the half-life in series [1] amounted to 15 min.

Regarding `CC(=O)N[C@@H](CCCNC(=N)N)C(=O)N[C@@H](CCCNC(=N)N)C(=O)N[C@H]1CSSC[C@@H](C(=O)N[C@@H](CCCNC(=N)N)C(=O)N[C@@H](CCCNC(=N)N)C(N)=O)NC(=O)[C@H](C(C)C)NC(=O)[C@@H]2CCCN2C(=O)[C@H](CC(=O)O)NC(=O)[C@H](Cc2ccc(O)cc2)NC(=O)[C@H](CO)NC(=O)[C@H](CCC(C)C)NC(=O)[C@H](CC2CCCCC2)NC(=O)[C@H](CC(C)C)NC(=O)[C@@H]2CCCN2C1=O` (Ac-RRCPL[Cha][hLeu]SYDPVCRR-NH2; disulfide 3-13), the pIC50 on GTPase KRas is < 4.95. Further, the half-life in series [1] was found to be 25 min.

As to `CC[C@H](C)[C@@H]1NC(=O)[C@H](Cc2ccc(O)cc2)NC(=O)[C@H](CC(C)C)NC(=O)[C@@H]2CCCN2C(=O)[C@@H](NC(=O)[C@H](CCCNC(=N)N)NC(=O)[C@H](CCCNC(=N)N)NC(C)=O)CSSC[C@@H](C(=O)N[C@@H](CCCNC(=N)N)C(=O)N[C@@H](CCCNC(=N)N)C(N)=O)NC(=O)[C@H](C(C)C)NC(=O)[C@@H]2CCCN2C(=O)[C@H](CC(=O)O)NC(=O)[C@H](Cc2ccc(O)cc2)NC(=O)[C@H](CO)NC1=O` (Ac-RRCPLYISYDPVCRR-NH2; disulfide 3-13), the pIC50 at GTPase KRas is 7.27. In addition, in series [1], the half-life turned out to be 23 min.

As to `CC[C@H](C)[C@@H]1NC(=O)[C@H](CC2CCCCC2)NC(=O)[C@H](CC(C)C)NC(=O)[C@@H]2CCCN2C(=O)[C@@H](NC(=O)[C@H](CCCNC(=N)N)NC(=O)[C@H](CCCNC(=N)N)NC(C)=O)CSSC[C@@H](C(=O)N[C@@H](CCCNC(=N)N)C(=O)N[C@@H](CCCNC(=N)N)C(N)=O)NC(=O)[C@H](C(C)C)NC(=O)[C@@H]2CCCN2C(=O)[C@H](CC(=O)O)NC(=O)[C@H](Cc2ccc(O)cc2)NC(=O)[C@H](CO)NC1=O` (Ac-RRCPL[Cha]ISYDPVCRR-NH2; disulfide 3-13), on GTPase KRas, the pIC50 is 6.79. The half-life in series [1] came out at 21 min.

Turning to `CC[C@H](C)[C@@H]1NC(=O)[C@H](Cc2ccc(O)cc2)NC(=O)[C@H](CC(C)C)NC(=O)[C@@H]2CCCN2C(=O)[C@@H](NC(=O)[C@H](CCCNC(=N)N)NC(=O)[C@H](CCCNC(=N)N)NC(C)=O)CSSC[C@@H](C(=O)N[C@@H](CCCNC(=N)N)C(=O)N[C@@H](CCCNC(=N)N)C(N)=O)NC(=O)[C@H](C(C)C)NC(=O)[C@@H]2CCCN2C(=O)[C@H](CC(=O)O)NC(=O)[C@H](C(c2ccccc2)c2ccccc2)NC(=O)[C@H](CO)NC1=O`, the pIC50 on GTPase KRas was 6.60. For the same molecule, the half-life in series [1] was determined as 30 min.

Take `CC[C@H](C)[C@@H]1NC(=O)[C@H](Cc2ccc(-c3ccccc3)cc2)NC(=O)[C@H](CC(C)C)NC(=O)[C@@H]2CCCN2C(=O)[C@@H](NC(=O)[C@H](CCCNC(=N)N)NC(=O)[C@H](CCCNC(=N)N)NC(C)=O)CSSC[C@@H](C(=O)N[C@@H](CCCNC(=N)N)C(=O)N[C@@H](CCCNC(=N)N)C(N)=O)NC(=O)[C@H](C(C)C)NC(=O)[C@@H]2CCCN2C(=O)[C@H](CC(=O)O)NC(=O)[C@H](Cc2ccc(O)cc2)NC(=O)[C@H](CO)NC1=O` (Ac-RRCPL[Bip]ISYDPVCRR-NH2; disulfide 3-13): the pIC50 at GTPase KRas was 8.15. The half-life in series [1] was 55 min.

For `CCC[C@@H]1NC(=O)[C@H](Cc2ccc(-c3ccccc3)cc2)NC(=O)[C@H](CC(C)C)NC(=O)[C@@H]2CCCN2C(=O)[C@@H](NC(=O)[C@H](CCCNC(=N)N)NC(=O)[C@H](CCCNC(=N)N)NC(C)=O)CSSC[C@@H](C(=O)N[C@@H](CCCNC(=N)N)C(=O)N[C@@H](CCCNC(=N)N)C(N)=O)NC(=O)[C@H](C(C)C)NC(=O)[C@@H]2CCCN2C(=O)[C@H](CC(=O)O)NC(=O)[C@H](Cc2ccc(O)cc2)NC(=O)[C@H](CO)NC1=O` (Ac-RRCPL[Bip][Nva]SYDPVCRR-NH2; disulfide 3-13), the pIC50 at GTPase KRas was 6.22. The half-life in series [1] amounted to 26 min.

As to `CC[C@H](C)[C@@H]1NC(=O)[C@H](CCc2ccccc2)NC(=O)[C@H](CC(C)C)NC(=O)[C@@H]2CCCN2C(=O)[C@@H](NC(=O)[C@H](CCCNC(=N)N)NC(=O)[C@H](CCCNC(=N)N)NC(C)=O)CSSC[C@@H](C(=O)N[C@@H](CCCNC(=N)N)C(=O)N[C@@H](CCCNC(=N)N)C(N)=O)NC(=O)[C@H](C(C)C)NC(=O)[C@@H]2CCCN2C(=O)[C@H](CC(=O)O)NC(=O)[C@H](Cc2ccc(O)cc2)NC(=O)[C@H](CO)NC1=O` (Ac-RRCPL[hPhe]ISYDPVCRR-NH2; disulfide 3-13), the pIC50 at GTPase KRas was 5.86. The half-life in series [1] worked out at 37 min.

Turning to `CC(=O)N[C@@H](CCCNC(=N)N)C(=O)N[C@@H](CCCNC(=N)N)C(=O)N[C@H]1CSSC[C@@H](C(=O)N[C@@H](CCCNC(=N)N)C(=O)N[C@@H](CCCNC(=N)N)C(N)=O)NC(=O)[C@H](C(C)C)NC(=O)[C@@H]2CCCN2C(=O)[C@H](CC(=O)O)NC(=O)[C@H](Cc2ccc(O)cc2)NC(=O)[C@H](CO)NC(=O)[C@H](CC2CCCC2)NC(=O)[C@H](CCc2ccccc2)NC(=O)[C@H](CC(C)C)NC(=O)[C@@H]2CCCN2C1=O` (Ac-RRCPL[hPhe][Ala(cPent)]SYDPVCRR-NH2; disulfide 3-13), the pIC50 at GTPase KRas was < 4.95. The half-life in series [1] was found to be 16 min.
